Source: ChEMBL document CHEMBL4732051, “The discovery of potent small molecule activators of human STING” (Eur J Med Chem, 2021)

The compounds below were run against T1, Stimulator of interferon genes protein (Homo sapiens, UniProt Q86WV6) (assay: Activation of wild-type human STING expressed in HEK293T cells assessed as IRF3 reporter activation at 1 uM measured after 20 hrs by luciferase reporter gene assay). Settings: not given.
Assay type: cell-based
Procedure, shortened: (§1)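 HEK293T-hSTING cells carrying a secreted luciferase reporter under an IRF-inducible promoter, made by blasticidin selection and clonal selection; parental HEK293T-luciferase cells as control. 5 x 10^5 cells per well treated at a single concentration. Supernatant luciferase read after 20 h by Quanti-Luc, as % activation relative to a positive-control agonist.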

T1 sequence (Q86WV6 whole entry): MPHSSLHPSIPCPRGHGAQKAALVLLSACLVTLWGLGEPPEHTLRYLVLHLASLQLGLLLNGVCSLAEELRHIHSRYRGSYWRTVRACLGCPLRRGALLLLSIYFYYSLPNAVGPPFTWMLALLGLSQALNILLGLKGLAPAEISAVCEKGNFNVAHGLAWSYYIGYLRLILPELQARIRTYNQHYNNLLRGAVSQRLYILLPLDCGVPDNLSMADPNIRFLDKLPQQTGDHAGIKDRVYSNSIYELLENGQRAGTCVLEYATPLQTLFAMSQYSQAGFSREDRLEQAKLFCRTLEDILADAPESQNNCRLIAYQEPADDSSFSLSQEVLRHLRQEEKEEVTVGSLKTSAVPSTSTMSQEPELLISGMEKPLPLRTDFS

Activity	Compound
6%	CC1Oc2ncc(C(=O)NCc3c(F)cc(F)cc3F)cc2N(Cc2cc(F)cc(F)c2)C1=O (racemic)
3%	O=C(NCc1c(F)cc(F)cc1F)c1cnc2c(c1)N(Cc1cc(F)cc(F)c1)C(=O)CO2
20%	COC1(C)C(=O)N(Cc2c(F)cccc2Cl)c2cc(C(=O)NCc3c(F)cc(F)cc3F)ccc21 (racemic)
5%	O=C(NCc1c(F)cc(F)cc1F)c1ccc2c(n1)N(Cc1cc(F)cc(F)c1)C(=O)CC2

Same assay, conditions: filed as activator

Activity	Compound
40%	CC1Cc2ccc(C(=O)NCc3c(F)cc(F)cc3F)cc2N(Cc2cc(F)cc(F)c2)S1(=O)=O (racemic)
116%	CC1(C)C(=O)N(Cc2ccccc2F)c2cc(C(=O)NCc3c(F)cc(F)cc3F)ccc21
92%	CC1Cc2ccc(C(=O)NCc3c(F)cc(F)cc3F)cc2N(Cc2c(F)cccc2Cl)C1=O (racemic)
107%	O=C(NCc1c(F)cc(F)cc1F)c1ccc2c(c1)N(Cc1c(F)cccc1Cl)C(=O)CC2
95%	CC1Oc2ccc(C(=O)NCc3c(F)cc(F)cc3F)cc2N(Cc2cc(F)cc(F)c2)C1=O (racemic)
102%	CC1(C)CC(=O)N(Cc2cc(F)cc(F)c2)c2cc(C(=O)NCc3c(F)cc(F)cc3F)ccc21
102%	CC1(C#N)C(=O)N(Cc2c(F)cccc2Cl)c2cc(C(=O)NCc3c(F)cc(F)cc3F)ccc21 (racemic)

Each compound was assayed against T1, Stimulator of interferon genes protein (assay: Activation of wild-type human STING expressed in HEK293T cells assessed as IRF3 reporter activation at 10 uM measured after 20 hrs by luciferase reporter gene assay). Settings: not given.
Assay type: cell-based
Procedure, shortened: as §1

Activity	Compound
6%	O=C(NCc1ccco1)c1ccc2c(c1)N(Cc1c(F)cccc1Cl)C(=O)C21CC1
-1%	O=C(NCc1ccco1)c1ccc2c(c1)N(Cc1ccccc1)C(=O)CCO2
-1%	O=C(NCc1ccco1)c1ccc2ccn(Cc3ccccc3)c2c1
26%	O=C(NCc1c(F)cc(F)cc1F)c1ccc2c(c1)N(C(=O)c1c(F)cccc1Cl)CCO2
-1%	CN1C(=O)C(C)(Cc2ccccc2)c2cc(C(=O)NCc3ccco3)ccc21 (stereo unspecified)
27%	O=C(NCc1ccco1)c1ccc2c(c1)N(Cc1ccccc1)C(=O)CS2
-1%	O=C(NCc1ccco1)c1ccc2[nH]c(=O)n(Cc3ccccc3Cl)c2c1
0%	O=C(NCc1ccco1)c1ccc2[nH]c(=O)n(Cc3ccccc3)c(=O)c2c1
30%	O=C(NCc1ccco1)c1ccc2c(c1)N(Cc1c(F)cccc1Cl)C(=O)CO2

Same assay, conditions: filed as activator

Activity	Compound
58%	O=C(NCc1c(F)cc(F)cc1F)c1cnc2c(c1)N(Cc1cc(F)cc(F)c1)C(=O)CC2
73%	CC1(C)C(=O)N(Cc2ccccc2F)c2cc(C(=O)NCc3ccco3)ccc21
105%	O=C(NCc1ccco1)c1ccc2c(c1)N(Cc1c(F)cccc1Cl)C(=O)CC2

What follows are compounds tested against T1, Stimulator of interferon genes protein (assay: Activation of wild-type human STING expressed in HEK293T cells assessed as IRF3 reporter activation at 20 uM measured after 20 hrs by luciferase reporter gene assay). Settings: filed as activator.
Assay type: cell-based
Procedure, shortened: as §1

Activity	Compound
67%	CC1(O)C(=O)N(Cc2c(F)cccc2Cl)c2cc(C(=O)NCc3c(F)cc(F)cc3F)ccc21 (racemic)

The compounds below were run against T1, Stimulator of interferon genes protein (assay: Activation of wild-type human STING expressed in HEK293T cells assessed as IRF3 reporter activation at 50 uM measured after 20 hrs by luciferase reporter gene assay). Settings: not given.
Assay type: cell-based
Procedure, shortened: as §1

Activity	Compound
0%	O=C(NCc1ccco1)c1ccc2c(c1)N(Cc1ccccc1F)C(=O)C2=O

Each compound was assayed against T1, Stimulator of interferon genes protein (assay: Activation of wild-type human STING expressed in HEK293T cells assessed as IRF3 reporter activation at 100 uM measured after 20 hrs by luciferase reporter gene assay). Settings: not given.
Assay type: cell-based
Procedure, shortened: as §1

Activity	Compound
7%	O=C(NCc1ccco1)c1ccc2c(c1)N(Cc1c(F)cccc1Cl)C(=O)C[S+]2[O-] (stereo unspecified)
